ChEMBL document CHEMBL4311965, “Antimicrobial activity of amphipathic α,α-disubstituted β-amino amide derivatives against ESBL - CARBA producing multi-resistant bacteria; effect of halogenation, lipophilicity and cationic character” (Eur J Med Chem, 2019)
In brackets after ≈: the same amount, converted by molar mass.

What was measured:
Escherichia coli [1] = test: Antibacterial activity against Escherichia coli ATCC 25922 cultured in MHB medium assessed as no bacterial growth incubated at 37 degC for 24 hrs by microdilution susceptibility test; assay type: functional; details: ATCC 25922, 24 h
Outline: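 Broth microdilution per CLSI M07-A9 with modifications. Inoculum about 2.5–3 x 10⁴ cells/mL in Mueller-Hinton broth, mixed 1:1 with test derivative. DMSO stocks diluted in double-distilled water, final DMSO <1%. Incubation 24 h at 37 °C (20 °C for C. glutamicum). Growth and sterility controls included; oxytetracycline reference.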

Staphylococcus aureus [2] = test: Antibacterial activity against multidrug-resistant Staphylococcus aureus NCTC 10442 cultured in MHB medium assessed as reduction in bacterial growth incubated for 24 hrs by microdilution susceptibility test; assay type: functional; details: NCTC 10442, 24 h
Outline: (§1)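 Broth microdilution per CLSI M07-A9 (modified). Working solutions made from concentrated DMSO stocks kept at r.t., diluted in double-distilled water, final DMSO <1%. Inoculum 1–1.2 x 10⁶ cells/mL in Mueller-Hinton broth, mixed 1:1 with compound. 37 °C, 24 h, four parallels. Read as OD₆₀₀. Where precipitation left residual OD, the point of major OD decrease was taken as the inhibitory concentration.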

Escherichia coli [3] = test: Antibacterial activity against multidrug-resistant Escherichia coli 50639799 producing Verona integron encoded metallo beta-lactamse-29 cultured in MHB medium assessed as reduction in bacterial growth incubated for 24 hrs by microdilution susceptibility test; assay type: functional; details: Escherichia coli, 50639799, 24 h; outline: as §1
Klebsiella pneumoniae [4] = test: Antibacterial activity against multidrug-resistant Klebsiella pneumoniae 50667959 producing Verona integron encoded metallo beta-lactamse-1 cultured in MHB medium assessed as reduction in bacterial growth incubated for 24 hrs by microdilution susceptibility test; assay type: functional; details: Klebsiella pneumoniae, 50667959, 24 h; outline: as §1
Acinetobacter baumannii [5] = test: Antibacterial activity against multidrug-resistant Acinetobacter baumannii K47-42 producing oxcillinase-23 cultured in MHB medium assessed as reduction in bacterial growth incubated for 24 hrs by microdilution susceptibility test; assay type: functional; details: K47-42, 24 h; outline: as §1
Staphylococcus aureus [6] = test: Antibacterial activity against multidrug-resistant Staphylococcus aureus 85/2082 cultured in MHB medium assessed as reduction in bacterial growth incubated for 24 hrs by microdilution susceptibility test; assay type: functional; details: 85/2082, 24 h; outline: as §1
Staphylococcus aureus [7] = test: Antibacterial activity against multidrug-resistant Staphylococcus aureus N315 cultured in MHB medium assessed as reduction in bacterial growth incubated for 24 hrs by microdilution susceptibility test; assay type: functional; details: N315, 24 h; outline: as §1
Acinetobacter baumannii [8] = test: Antibacterial activity against multidrug-resistant Acinetobacter baumannii K63-58 producing oxcillinase-23 cultured in MHB medium assessed as reduction in bacterial growth incubated for 24 hrs by microdilution susceptibility test; assay type: functional; details: K63-58, 24 h; outline: as §1
Klebsiella pneumoniae [9] = test: Antibacterial activity against multidrug-resistant Klebsiella pneumoniae K66-45 producing New Delhi metallo-beta-lactamase-1 cultured in MHB medium assessed as reduction in bacterial growth incubated for 24 hrs by microdilution susceptibility test; assay type: functional; details: K66-45, 24 h; outline: as §1
Klebsiella pneumoniae [10] = test: Antibacterial activity against multidrug-resistant Klebsiella pneumoniae 50625602 producing oxcillinase-245 cultured in MHB medium assessed as reduction in bacterial growth incubated for 24 hrs by microdilution susceptibility test; assay type: functional; details: Klebsiella pneumoniae, 50625602, 24 h; outline: as §1
Enterococcus faecium [11] = test: Antibacterial activity against multidrug-resistant Enterococcus faecium TUH50-22 cultured in BHIB medium assessed as reduction in bacterial growth incubated for 24 hrs by microdilution susceptibility test; assay type: functional; details: TUH50-22, 24 h
Outline: (§2)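 Enterococci grown in Brain Heart Infusion broth, otherwise broth microdilution per CLSI M07-A9 (modified). Concentrated DMSO stocks kept at r.t. and diluted in double-distilled water, final DMSO <1%. Inoculum 1–1.2 x 10⁶ cells/mL mixed 1:1 with compound. 37 °C, 24 h, four parallels. OD₆₀₀ read-out, lowest concentration with no growth.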

Pseudomonas aeruginosa [12] = test: Antibacterial activity against multidrug-resistant Pseudomonas aeruginosa K34-73 producing Verona integron encoded metallo beta-lactamse-4 cultured in MHB medium assessed as reduction in bacterial growth incubated for 24 hrs by microdilution susceptibility test; assay type: functional; details: K34-73, 24 h; outline: as §1
[13] = Aqueous solubility of the compound in DMSO; assay type: physicochemical
Pseudomonas aeruginosa [14] = test: Antibacterial activity against multidrug-resistant Pseudomonas aeruginosa K34-7 producing Verona integron encoded metallo beta-lactamse-2 cultured in MHB medium assessed as reduction in bacterial growth incubated for 24 hrs by microdilution susceptibility test; assay type: functional; details: K34-7, 24 h; outline: as §1
Escherichia coli [15] = test: Antibacterial activity against multidrug-resistant Escherichia coli 50739822 producing New Delhi metallo-beta-lactamase-1 cultured in MHB medium assessed as reduction in bacterial growth incubated for 24 hrs by microdilution susceptibility test; assay type: functional; details: Escherichia coli, 50739822, 24 h; outline: as §1
Enterococcus faecium [16] = test: Antibacterial activity against multidrug-resistant Enterococcus faecium 50901530 cultured in BHIB medium assessed as reduction in bacterial growth incubated for 24 hrs by microdilution susceptibility test; assay type: functional; details: Enterococcus faecium, 50901530, 24 h; outline: as §2
Escherichia coli [17] = test: Antibacterial activity against multidrug-resistant Escherichia coli 50579417 producing oxcillinase-48 cultured in MHB medium assessed as reduction in bacterial growth incubated for 24 hrs by microdilution susceptibility test; assay type: functional; details: Escherichia coli, 50579417, 24 h; outline: as §1
HepG2 = test: Cytotoxicity against human HepG2 cells assessed as reduction in cell viability incubated for 4 hrs by CellTiter 96 Aqueous One Solution Reagent based assay; details: HepG2, 4 h
Outline: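 HepG2 and MRC-5 cells seeded at 35 000 and 15 000 cells/well respectively, then held overnight at 37 °C, 5% CO₂. Compounds in serum-free MEM Earle's applied for 4 h. MTS reagent (CellTiter 96 AQueous One) added for a further 1 h, absorbance read at 485 nm. Survival expressed relative to medium (negative) and Triton X-100 (positive) controls.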

NCCNC(=O)C(CN)(Cc1ccc(C(F)(F)F)cc1)Cc1ccc(C(F)(F)F)cc1
MIC (Escherichia coli [1]): 16 mg/L (≈ 35.8 µM) | MIC (Staphylococcus aureus [2]): > 32 mg/L | MIC (Escherichia coli [3]): > 32 mg/L | MIC (Klebsiella pneumoniae [4]): 32 mg/L (≈ 71.5 µM) | MIC (Acinetobacter baumannii [5]): > 32 mg/L | MIC (Staphylococcus aureus [6]): > 32 mg/L | MIC (Staphylococcus aureus [7]): > 32 mg/L | MIC (Acinetobacter baumannii [8]): > 32 mg/L | MIC (Klebsiella pneumoniae [9]): > 32 mg/L | MIC (Klebsiella pneumoniae [10]): 32 mg/L (≈ 71.5 µM) | MIC (Enterococcus faecium [11]): 8 mg/L (≈ 17.9 µM) | MIC (Pseudomonas aeruginosa [12]): > 32 mg/L | solubility [13]: Soluble | MIC (Pseudomonas aeruginosa [14]): > 32 mg/L | MIC (Escherichia coli [15]): 32 mg/L (≈ 71.5 µM) | MIC (Enterococcus faecium [16]): 16 mg/L (≈ 35.8 µM) | MIC (Escherichia coli [17]): > 32 mg/L

NCCNCC(CN)(Cc1ccc(F)c2ccccc12)Cc1ccc(F)c2ccccc12
MIC (Escherichia coli [1]): 4 mg/L (≈ 9.23 µM) | MIC (Staphylococcus aureus [2]): 4 mg/L (≈ 9.23 µM) | MIC (Escherichia coli [3]): 8 mg/L (≈ 18.5 µM) | MIC (Klebsiella pneumoniae [4]): 8 mg/L (≈ 18.5 µM) | MIC (Acinetobacter baumannii [5]): 16 mg/L (≈ 36.9 µM) | MIC (Staphylococcus aureus [6]): 4 mg/L (≈ 9.23 µM) | MIC (Staphylococcus aureus [7]): 4 mg/L (≈ 9.23 µM) | MIC (Acinetobacter baumannii [8]): 8 mg/L (≈ 18.5 µM) | MIC (Klebsiella pneumoniae [9]): 8 mg/L (≈ 18.5 µM) | MIC (Klebsiella pneumoniae [10]): 8 mg/L (≈ 18.5 µM) | MIC (Enterococcus faecium [11]): 4 mg/L (≈ 9.23 µM) | MIC (Pseudomonas aeruginosa [12]): 16 mg/L (≈ 36.9 µM) | MIC (Pseudomonas aeruginosa [14]): 16 mg/L (≈ 36.9 µM) | MIC (Escherichia coli [15]): 4 mg/L (≈ 9.23 µM) | EC50 (HepG2): 12 mg/L (≈ 27.7 µM) | MIC (Enterococcus faecium [16]): 4 mg/L (≈ 9.23 µM) | MIC (Escherichia coli [17]): 8 mg/L (≈ 18.5 µM)

NCCNC(=O)C(CN)(Cc1cc(C(F)(F)F)cc(C(F)(F)F)c1)Cc1cc(C(F)(F)F)cc(C(F)(F)F)c1
MIC (Escherichia coli [1]): 4 mg/L (≈ 6.86 µM) | MIC (Staphylococcus aureus [2]): 16 mg/L (≈ 27.4 µM) | MIC (Escherichia coli [3]): 16 mg/L (≈ 27.4 µM) | MIC (Klebsiella pneumoniae [4]): 16 mg/L (≈ 27.4 µM) | MIC (Acinetobacter baumannii [5]): 16 mg/L (≈ 27.4 µM) | MIC (Staphylococcus aureus [6]): 16 mg/L (≈ 27.4 µM) | MIC (Staphylococcus aureus [7]): 16 mg/L (≈ 27.4 µM) | MIC (Acinetobacter baumannii [8]): 8 mg/L (≈ 13.7 µM) | MIC (Klebsiella pneumoniae [9]): 32 mg/L (≈ 54.8 µM) | MIC (Klebsiella pneumoniae [10]): 16 mg/L (≈ 27.4 µM) | MIC (Enterococcus faecium [11]): 8 mg/L (≈ 13.7 µM) | MIC (Pseudomonas aeruginosa [12]): 32 mg/L (≈ 54.8 µM) | solubility [13]: Soluble | MIC (Pseudomonas aeruginosa [14]): > 32 mg/L | MIC (Escherichia coli [15]): 16 mg/L (≈ 27.4 µM) | EC50 (HepG2): 11 mg/L (≈ 18.9 µM) | MIC (Enterococcus faecium [16]): 4 mg/L (≈ 6.86 µM) | MIC (Escherichia coli [17]): 16 mg/L (≈ 27.4 µM)

NCCNC(=O)C(CN)(Cc1ccccc1C(F)(F)F)Cc1ccccc1C(F)(F)F
MIC (Escherichia coli [1]): 32 mg/L (≈ 71.5 µM) | MIC (Staphylococcus aureus [2]): > 32 mg/L | MIC (Escherichia coli [3]): > 32 mg/L | MIC (Klebsiella pneumoniae [4]): > 32 mg/L | MIC (Acinetobacter baumannii [5]): > 32 mg/L | MIC (Staphylococcus aureus [6]): > 32 mg/L | MIC (Staphylococcus aureus [7]): > 32 mg/L | MIC (Acinetobacter baumannii [8]): > 32 mg/L | MIC (Klebsiella pneumoniae [9]): > 32 mg/L | MIC (Klebsiella pneumoniae [10]): > 32 mg/L | MIC (Enterococcus faecium [11]): > 32 mg/L | MIC (Pseudomonas aeruginosa [12]): > 32 mg/L | solubility [13]: Soluble | MIC (Pseudomonas aeruginosa [14]): > 32 mg/L | MIC (Escherichia coli [15]): > 32 mg/L | EC50 (HepG2): 45 mg/L (≈ 101 µM) | MIC (Enterococcus faecium [16]): 32 mg/L (≈ 71.5 µM) | MIC (Escherichia coli [17]): > 32 mg/L

N=C(N)NCCNC(=O)C(CNC(=N)N)(Cc1ccc(F)c2ccccc12)Cc1ccc(F)c2ccccc12
MIC (Escherichia coli [1]): 16 mg/L (≈ 30.1 µM) | MIC (Staphylococcus aureus [2]): 4 mg/L (≈ 7.52 µM) | MIC (Escherichia coli [3]): 32 mg/L (≈ 60.2 µM) | MIC (Klebsiella pneumoniae [4]): > 32 mg/L | MIC (Acinetobacter baumannii [5]): > 32 mg/L | MIC (Staphylococcus aureus [6]): 4 mg/L (≈ 7.52 µM) | MIC (Staphylococcus aureus [7]): 4 mg/L (≈ 7.52 µM) | MIC (Acinetobacter baumannii [8]): > 32 mg/L | MIC (Klebsiella pneumoniae [9]): > 32 mg/L | MIC (Klebsiella pneumoniae [10]): > 32 mg/L | MIC (Enterococcus faecium [11]): 8 mg/L (≈ 15 µM) | MIC (Pseudomonas aeruginosa [12]): > 32 mg/L | MIC (Pseudomonas aeruginosa [14]): > 32 mg/L | MIC (Escherichia coli [15]): 32 mg/L (≈ 60.2 µM) | MIC (Enterococcus faecium [16]): 4 mg/L (≈ 7.52 µM) | MIC (Escherichia coli [17]): 32 mg/L (≈ 60.2 µM)
